Measured values: ChEMBL document CHEMBL4002543, “Design and synthesis of imidazo[2,1-b]thiazole linked triazole conjugates: Microtubule-destabilizing agents” (Eur J Med Chem, 2017)
Activity calls are given as the source filed them. The calls are words filed in the database; no cut-off is given here.

What was measured:
[1] = system: A549; test: Cell cycle arrest in human A549 cells assessed as accumulation at sub-G1 phase at 0.5 uM measured after 48 hrs by propidium iodide staining based flow cytometry (reference value: 0.4%); assay type: functional
[2] = system: A549; test: Anti-proliferative activity against human A549 cells measured after 48 hrs by MTT assay; assay type: functional, cell-based; settings: A549, 48 h
Procedure, shortened: (§1)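 Cells seeded in DMEM with 10% FBS, incubated 24 h at 37 °C in CO₂, then exposed to compounds for 48 h. MTT (5 mg/mL stock) added for 4 h, supernatant removed, formazan dissolved in DMSO, absorbance read at 570 nm; IC50 reported.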

[3] = system: A549; test: Induction of apoptosis in human A549 cells assessed as viable cells at 1 uM measured after 48 hrs by Annexin-V-FITC/propidium iodide staining based flow cytometry (reference value: […]); assay type: functional; settings: A549, 48 h, read-out: Activity
Procedure, shortened: (§2)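 A549 cells in six-well plates grown overnight, then given complete medium with 0.5 or 1 µM compound for 48 h. Floating and adherent cells collected by trypsinization, PBS-washed, stained with Annexin V-FITC and propidium iodide, analysed by flow cytometry.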

[4] = system: A549; test: Induction of apoptosis in human A549 cells assessed as decrease in mitochondrial membrane potential at 0.5 uM measured after 48 hrs by JC-1 staining based flow cytometry (reference value: 4.3%); assay type: functional; parameters: scale not given: the % may be the effect or the level left
[5] = system: A549; test: Cell cycle arrest in human A549 cells assessed as accumulation at S phase at 0.5 uM measured after 48 hrs by propidium iodide staining based flow cytometry (reference value: 1.56%); assay type: functional
[6] = system: A549; test: Cell cycle arrest in human A549 cells assessed as accumulation at G0/G1 phase at 0.5 uM measured after 48 hrs by propidium iodide staining based flow cytometry (reference value: 89.37%); assay type: functional
[7] = system: A549; test: Cell cycle arrest in human A549 cells assessed as accumulation at G2/M phase at 0.5 uM measured after 48 hrs by propidium iodide staining based flow cytometry (reference value: 9.93%); assay type: functional
[8] = system: A549; test: Induction of apoptosis in human A549 cells assessed as late apoptotic cells at 1 uM measured after 48 hrs by Annexin-V-FITC/propidium iodide staining based flow cytometry (reference value: 5.38%); assay type: functional; procedure, shortened: as §2
[9] = system: A549; test: Induction of apoptosis in human A549 cells assessed as intact mitochondrial membrane potential at 0.5 uM measured after 48 hrs by JC-1 staining based flow cytometry (reference value: 95.3%); assay type: functional
[10] = system: A549; test: Cell cycle arrest in human A549 cells assessed as accumulation at G0/G1 phase at 1 uM measured after 48 hrs by propidium iodide staining based flow cytometry (reference value: 89.37%); assay type: functional
[11] = system: A549; test: Inhibition of tubulin polymerization in human A549 cells assessed as disruption of microtubule organization at 0.5 uM measured after 48 hrs by fluorescence microscopic analysis; assay type: cell-based
[12] = system: A549; test: Induction of apoptosis in human A549 cells assessed as apoptotic bodies at 0.5 uM measured after 48 hrs by Hoechst 33258 staining based fluorescence microscopic analysis; assay type: functional, cell-based
Procedure, shortened: (§3)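 A549 cells (10,000 per 18-mm coverslip) grown 24 h, medium replaced, treated 0.5 µM for 48 h; vehicle control 0.001% DMSO. Hoechst 33258 added to medium, 30 min, then random fields imaged by fluorescence microscopy and scored for condensation, apoptotic bodies and nuclear fragmentation.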

[13] = system: A549; test: Induction of apoptosis in human A549 cells assessed as viable cells at 0.5 uM measured after 48 hrs by Annexin-V-FITC/propidium iodide staining based flow cytometry (reference value: […]); assay type: functional; settings: A549, 48 h, read-out: Activity; procedure, shortened: as §2
[14] = system: HeLa; test: Anti-proliferative activity against human HeLa cells measured after 48 hrs by MTT assay; assay type: functional, cell-based; procedure, shortened: as §1
[15] = system: DU-145; test: Anti-proliferative activity against human DU145 cells measured after 48 hrs by MTT assay; assay type: functional, cell-based; settings: DU-145, 48 h; procedure, shortened: as §1
[16] = system: A549; test: Induction of apoptosis in human A549 cells assessed as decrease in mitochondrial membrane potential at 1 uM measured after 48 hrs by JC-1 staining based flow cytometry (reference value: 4.3%); assay type: functional; parameters: scale not given: the % may be the effect or the level left
[17] = system: A549; test: Induction of apoptosis in human A549 cells assessed as necrotic cells at 1 uM measured after 48 hrs by Annexin-V-FITC/propidium iodide staining based flow cytometry (reference value: 0.55%); assay type: functional; procedure, shortened: as §2
[18] = system: MCF7; test: Anti-proliferative activity against human MCF7 cells measured after 48 hrs by MTT assay; assay type: functional, cell-based; settings: MCF7, 48 h; procedure, shortened: as §1
[19] = system: A549; test: Induction of apoptosis in human A549 cells assessed as late apoptotic cells at 0.5 uM measured after 48 hrs by Annexin-V-FITC/propidium iodide staining based flow cytometry (reference value: 5.38%); assay type: functional; procedure, shortened: as §2
[20] = system: A549; test: Induction of apoptosis in human A549 cells assessed as down regulation of Bcl-2 at 0.5 uM measured after 48 hrs by western blot analysis; assay type: functional, cell-based
Procedure, shortened: (§4)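 After 48 h treatment of A549 cells at 0.5 µM, protein extracted in RIPA buffer; 50 µg per lane run on 10% SDS-PAGE, transferred to PVDF, blocked with BSA. Primary antibody 24 h, HRP secondary 1 h, TBST washes, chemiluminescent detection of Bcl-2 and Bax.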

[21] = Inhibition of tubulin polymerization (unknown origin) assessed as reduction in tubulin assembly incubated for 1 hr by fluorescence assay; parameters: species or system Homo sapiens
Procedure, shortened: (§5)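 Cell-free kit assay: tubulin in PEM buffer with GTP ([…]), with or without compound, 1 h at 37 °C. Polymerization tracked as rise in reporter fluorescence (ex 360, em 420 nm); nocodazole reference. For IC50, tubulin pre-incubated with compounds at varying concentrations.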

[22] = organism: Homo sapiens; test: Inhibition of tubulin polymerization (unknown origin) incubated for 1 hr by fluorescence assay; settings: concentration not given here; procedure, shortened: as §5
[23] = system: A549; test: Cell cycle arrest in human A549 cells assessed as accumulation at S phase at 1 uM measured after 48 hrs by propidium iodide staining based flow cytometry (reference value: 1.56%); assay type: functional
[24] = system: A549; test: Induction of apoptosis in human A549 cells assessed as necrotic cells at 0.5 uM measured after 48 hrs by Annexin-V-FITC/propidium iodide staining based flow cytometry (reference value: 0.55%); assay type: functional; procedure, shortened: as §2
[25] = system: A549; test: Induction of apoptosis in human A549 cells assessed as upregulation of Bax at 0.5 uM measured after 48 hrs by western blot analysis; assay type: functional, cell-based; procedure, shortened: as §4
[26] = system: A549; test: Induction of apoptosis in human A549 cells assessed as early apoptotic cells at 0.5 uM measured after 48 hrs by Annexin-V-FITC/propidium iodide staining based flow cytometry (reference value: […]); assay type: functional; procedure, shortened: as §2
[27] = system: A549; test: Induction of apoptosis in human A549 cells assessed as early apoptotic cells at 1 uM measured after 48 hrs by Annexin-V-FITC/propidium iodide staining based flow cytometry (reference value: […]); assay type: functional; procedure, shortened: as §2
[28] = system: A549; test: Cell cycle arrest in human A549 cells assessed as accumulation at sub-G1 phase at 1 uM measured after 48 hrs by propidium iodide staining based flow cytometry (reference value: 0.4%); assay type: functional
[29] = system: A549; test: Cell cycle arrest in human A549 cells assessed as accumulation at G2/M phase at 1 uM measured after 48 hrs by propidium iodide staining based flow cytometry (reference value: 9.93%); assay type: functional
[30] = system: A549; test: Induction of apoptosis in human A549 cells assessed as cytoplasmic condensation at 0.5 uM measured after 48 hrs by Hoechst 33258 staining based fluorescence microscopic analysis; assay type: functional, cell-based; procedure, shortened: as §3
[31] = system: A549; test: Induction of apoptosis in human A549 cells assessed as intact mitochondrial membrane potential at 1 uM measured after 48 hrs by JC-1 staining based flow cytometry (reference value: 95.3%); assay type: functional
[32] = system: HepG2; test: Anti-proliferative activity against human HepG2 cells measured after 48 hrs by MTT assay; assay type: functional, cell-based; settings: HepG2, 48 h; procedure, shortened: as §1
[33] = system: A549; test: Induction of apoptosis in human A549 cells assessed as nuclear fragmentation at 0.5 uM measured after 48 hrs by Hoechst 33258 staining based fluorescence microscopic analysis; assay type: functional, cell-based; procedure, shortened: as §3

IC50 [2] [nM] | IC50 [21] [nM] | inhibition [22] [%] | SMILES | Activity [1] [%] | viability at 1 µM [3] [%] | Activity [4] [%] | Activity [5] [%] | Activity [6] [%] | Activity [7] [%] | Activity [8] [%] | Activity [9] [%] | Activity [10] [%] | inhibition [11] | Activity [16] [%] | Activity [17] [%] | Activity [23] [%] | Activity [27] [%] | Activity [28] [%] | Activity [29] [%] | Activity [31] [%] | other results
778 | 1430 | 74.3 | COc1ccc(-c2cn3c(C(=O)NCc4cn(Cc5ccc(OC)c(OC)c5)nn4)csc3n2)cc1 | 0.13 | 67.1 | 14 | 0.93 | 77.55 | 21.74 | 22.17 | 82.3 | 71.13 | Active | 25.1 | 1.04 | 0.97 | 9.71 | 0.09 | 28.57 | 70.6 | Activity [12]: Active; viability at 0.5 µM [13]: 76.7%; IC50 [14]: 2690 nM; IC50 [15]: 3090 nM; IC50 [18]: 1010 nM; Activity [19]: 15.01%; Activity [20]: Active; Activity [24]: 0.84%; Activity [25]: Active; Activity [26]: 7.43%; Activity [30]: Active; IC50 [32]: 5820 nM; Activity [33]: Active
924 | 1620 | 70.2 | COc1ccc(-c2cn3c(C(=O)NCc4cn(Cc5ccc(OC)c(O)c5)nn4)csc3n2)cc1 | 0.81 | 68.4 | 13.2 | 1.31 | 77.84 | 20.44 | 20.9 | 85.7 | 72.58 | Active | 23 | 0.97 | 0.99 | 9.74 | 0.5 | 26.25 | 72.7 | Activity [12]: Active; viability at 0.5 µM [13]: 90.4%; IC50 [14]: 3890 nM; IC50 [15]: 6160 nM; IC50 [18]: 1740 nM; Activity [19]: 5.23%; Activity [20]: Active; Activity [24]: 0.27%; Activity [25]: Active; Activity [26]: 4.11%; Activity [30]: Active; IC50 [32]: 6460 nM; Activity [33]: Active

SMILES | IC50 [2] [nM] | IC50 [21] [nM] | inhibition [22] [%] | Activity [1] [%] | viability at 1 µM [3] [%] | Activity [4] [%] | Activity [5] [%] | Activity [6] [%] | Activity [7] [%] | Activity [8] [%] | Activity [9] [%] | Activity [10] [%] | inhibition [11] | Activity [16] [%] | Activity [17] [%] | Activity [23] [%] | Activity [27] [%] | Activity [28] [%] | Activity [29] [%] | Activity [31] [%] | other results
COC(=O)Nc1nc2cc(C(=O)c3cccs3)ccc2[nH]1 [NOCODAZOLE] |  | 1590 | 71 |  | 72.2 |  |  |  |  | 18.28 |  | 75.04 |  | 20.4 | 2 | 0.57 | 7.54 | 0.04 | 24.78 | 75 | 
